The values below come from ChEMBL document CHEMBL1240405, “Activity of a new cephalosporin, CXA-101 (FR264205), against beta-lactam-resistant Pseudomonas aeruginosa mutants selected in vitro and after antipseudomonal treatment of intensive care unit patients” (2010).

Holding throughout (assay type): functional
Assay [1] relates to Pseudomonas aeruginosa. Briefly: Antimicrobial activity against beta-lactam resistant Pseudomonas aeruginosa PAO1 by broth microdilution method. Put shortly:
(§1)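 Broth microdilution MICs per CLSI M100-S18, over 0.12 to 256 μg/ml. Strains are PAO1 and its mutants. oprD mutants were selected overnight on Mueller-Hinton agar with 4 μg/ml imipenem, passaged antibiotic-free, then confirmed by oprD amplification and sequencing. PAO1 and ATCC 27853 were run alongside as quality controls.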
In general terms: Broth dilution looks for growth in wells or tubes with falling amounts of substance.

Assay [2] concerns Pseudomonas aeruginosa. The experiment in a line: Antimicrobial activity against beta-lactam resistant Pseudomonas aeruginosa PAO1 deficient in ampD gene selected in vitro after antipseudomonal treatment of intensive care unit patient by broth microdilution method. Put shortly:
as §1

In assay [3] the test system is Pseudomonas aeruginosa. Briefly: Antimicrobial activity against beta-lactam resistant Pseudomonas aeruginosa PAO1 deficient in ampD and ampDh3 gene selected in vitro after antipseudomonal treatment of intensive care unit patient by broth microdilution method. Put shortly:
as §1

The test system of assay [4] is Pseudomonas aeruginosa. Briefly: Antimicrobial activity against beta-lactam resistant Pseudomonas aeruginosa PAO1 deficient in ampD, […] gene selected in vitro after antipseudomonal treatment of intensive care unit patient by broth microdilution method. Put shortly:
as §1

Assay [5] relates to Pseudomonas aeruginosa. Briefly: Antimicrobial activity against beta-lactam resistant Pseudomonas aeruginosa PAO1 deficient in ampD and dacB gene selected in vitro after antipseudomonal treatment of intensive care unit patient by broth microdilution method. The procedure, abridged:
as §1

The test system of assay [6] is Pseudomonas aeruginosa. Briefly: Antimicrobial activity against beta-lactam resistant Pseudomonas aeruginosa PAOD1 harboring oprD spontaneous mutant selected in vitro after antipseudomonal treatment of intensive care unit patient by broth microdilution method. Put shortly: as §1
Assay [7] relates to Pseudomonas aeruginosa. Briefly: Antimicrobial activity against beta-lactam resistant Pseudomonas aeruginosa PAOD2 harboring oprD spontaneous mutant selected in vitro after antipseudomonal treatment of intensive care unit patient by broth microdilution method. The procedure, abridged:
as §1

In assay [8] the test system is Pseudomonas aeruginosa. The experiment in a line: Antimicrobial activity against beta-lactam resistant Pseudomonas aeruginosa PAOD3 harboring oprD spontaneous mutant selected in vitro after antipseudomonal treatment of intensive care unit patient by broth microdilution method. The procedure, abridged: as §1
For assay [9], the system named is Pseudomonas aeruginosa. The experiment in a line: Antimicrobial activity against beta-lactam resistant Pseudomonas aeruginosa PAOD1 harboring oprD spontaneous mutant and deficient in ampD gene selected in vitro after antipseudomonal treatment of intensive care unit patient by broth microdilution method. Put shortly:
as §1

For assay [10], the system named is Pseudomonas aeruginosa. Briefly: Antimicrobial activity against beta-lactam resistant Pseudomonas aeruginosa PAOD2 harboring oprD spontaneous mutant and deficient in ampD gene by selected in vitro after antipseudomonal treatment of intensive care unit patient by broth microdilution method. Put shortly: as §1
Assay [11] deals with Pseudomonas aeruginosa. The experiment in a line: Antimicrobial activity against beta-lactam resistant beta-lactam resistant Pseudomonas aeruginosa PAOD3 harboring oprD spontaneous mutant and deficient in ampD gene selected in vitro after antipseudomonal treatment of intensive care unit patient by broth microdilution method. Put shortly: as §1
The test system of assay [12] is Pseudomonas aeruginosa. Briefly: Antimicrobial activity against beta-lactam resistant Pseudomonas aeruginosa PAOD1 harboring oprD spontaneous mutant and deficient in dacB gene selected in vitro after antipseudomonal treatment of intensive care unit patient by broth microdilution method. The procedure, abridged: as §1
Assay [13] concerns Pseudomonas aeruginosa. The experiment in a line: Antimicrobial activity against beta-lactam resistant Pseudomonas aeruginosa PAOD2 harboring oprD spontaneous mutant and deficient in dacB gene selected in vitro after antipseudomonal treatment of intensive care unit patient by broth microdilution method. The procedure, abridged: as §1
The test system of assay [14] is Pseudomonas aeruginosa. The experiment in a line: Antimicrobial activity against beta-lactam resistant Pseudomonas aeruginosa PAOD3 harboring oprD spontaneous mutant and deficient in dacB gene selected in vitro after antipseudomonal treatment of intensive care unit patient by broth microdilution method. Put shortly:
as §1

The test system of assay [15] is Pseudomonas aeruginosa. Briefly: Antimicrobial activity against Pseudomonas aeruginosa clinical isolate selected in vitro after antipseudomonal treatment of intensive care unit patient by broth microdilution method. Put shortly:
(§2)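 MICs by standard CLSI broth microdilution (M100-S18) at 0.12 to 256 μg/ml. The isolates are sequential P. aeruginosa isolates that emerged during antipseudomonal therapy of patients in a Spanish ICU (2002–2003). P. aeruginosa PAO1 and ATCC 27853 were run in parallel for quality control.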

The test system of assay [16] is Pseudomonas aeruginosa. The experiment in a line: Antimicrobial activity against Ceftazidime resistant Pseudomonas aeruginosa clinical isolate selected in vitro after antipseudomonal treatment of intensive care unit patient by broth microdilution method. Put shortly: as §2
In assay [17] the test system is Pseudomonas aeruginosa. The experiment in a line: Antimicrobial activity against cefipime resistant Pseudomonas aeruginosa clinical isolate selected in vitro after antipseudomonal treatment of intensive care unit patient by broth microdilution method. The procedure, abridged: as §2
The subject of assay [18] is Pseudomonas aeruginosa. The experiment in a line: Antimicrobial activity against PIP-tazobactam resistant Pseudomonas aeruginosa clinical isolate selected in vitro after antipseudomonal treatment of intensive care unit patient by broth microdilution method. The procedure, abridged: as §2
The subject of assay [19] is Pseudomonas aeruginosa. Briefly: Antimicrobial activity against Imipenem resistant Pseudomonas aeruginosa clinical isolate selected in vitro after antipseudomonal treatment of intensive care unit patient by broth microdilution method. The procedure, abridged: as §2
Assay [20] relates to Pseudomonas aeruginosa. Briefly: Antimicrobial activity against meropenem resistant Pseudomonas aeruginosa clinical isolate selected in vitro after antipseudomonal treatment of intensive care unit patient by broth microdilution method. Put shortly: as §2
The test system of assay [21] is Pseudomonas aeruginosa. The experiment in a line: Antimicrobial activity against ciprofloxacin resistant Pseudomonas aeruginosa clinical isolate selected in vitro after antipseudomonal treatment of intensive care unit patient by broth microdilution method. Put shortly: as §2
Assay [22] deals with Pseudomonas aeruginosa. Briefly: Antimicrobial activity against multidrug resistant Pseudomonas aeruginosa clinical isolate selected in vitro after antipseudomonal treatment of intensive care unit patient by broth microdilution method. Put shortly: as §2
In assay [23] the test system is Pseudomonas aeruginosa. Briefly: Antimicrobial activity against pan-beta-lactam resistant Pseudomonas aeruginosa clinical isolate selected in vitro after antipseudomonal treatment of intensive care unit patient by broth microdilution method. The procedure, abridged: as §2
In assay [24] the test system is Pseudomonas aeruginosa. Briefly: Antimicrobial activity against Pseudomonas aeruginosa AmpC overexpressing clinical isolate selected in vitro after antipseudomonal treatment of intensive care unit patient by broth microdilution method. The procedure, abridged:
as §2

The test system of assay [25] is Pseudomonas aeruginosa. The experiment in a line: Antimicrobial activity against Pseudomonas aeruginosa by after 18-20 hrs agar dilution method.
Assay [26] relates to Pseudomonas aeruginosa. Briefly: Antimicrobial activity against cefipime resistant Pseudomonas aeruginosa by microdilution method.
In assay [27] the test system is Pseudomonas aeruginosa. The experiment in a line: Antimicrobial activity against cefipime resistant Pseudomonas aeruginosa overexpressing MexXY-OprM gene by microdilution method.
The test system of assay [28] is Pseudomonas aeruginosa. Briefly: Antimicrobial activity against metallo beta-lactamase producing Pseudomonas aeruginosa isolates.
In assay [29] the test system is Pseudomonas aeruginosa. The experiment in a line: Antimicrobial activity against extended spectrum beta-lactamase producing Pseudomonas aeruginosa isolates by broth microdilution method.
In assay [30] the test system is Pseudomonas aeruginosa. The experiment in a line: Antimicrobial activity against beta-lactam resistant Pseudomonas aeruginosa PA01 deficient in dacB gene by broth microdilution method. The procedure, abridged:
as §1

The test system of assay [31] is Pseudomonas aeruginosa. Briefly: Antimicrobial activity against Pseudomonas aeruginosa clinical isolate assessed as resistant isolates selected in vitro after antipseudomonal treatment of intensive care unit patient by CLSI method.

Values after ≈ are worked out from the molar mass of the structure shown.

With `Cn1c(N)c(NC(=O)NCCN)c[n+]1CC1=C(C(=O)O)N2C(=O)[C@@H](NC(=O)/C(=N\OC(C)(C)C(=O)[O-])c3nsc(N)n3)[C@H]2SC1` [CEFTOLOZANE], the MIC (as a rule, the smallest concentration in the dilution series that meets the test's criterion for growth inhibition) was found to be 0.5 µg/mL (≈ 0.75 µM) in assay [1]; 0.5 µg/mL (≈ 0.75 µM) in assay [2]; 1 µg/mL (≈ 1.5 µM) in [3]; 1 µg/mL (≈ 1.5 µM) in [4]; 2 µg/mL (≈ 3 µM) in [5]; 0.5 µg/mL (≈ 0.75 µM) in assay [6]. For the same compound, the MIC in assay [7], in assay [8], in assay [9], in assay [10], in assay [11] and in [12] was 0.5 µg/mL (≈ 0.75 µM) each time. Besides, the MIC came out at 0.5 µg/mL (≈ 0.75 µM) in assay [13]; 0.5 µg/mL (≈ 0.75 µM) in assay [14]; 0.88 µg/mL (≈ 1.32 µM) in assay [21]; 1.83 µg/mL (≈ 2.74 µM) in assay [22]; 2.53 µg/mL (≈ 3.79 µM) in assay [23]; 0.71 µg/mL (≈ 1.06 µM) in assay [24]. Further, the MIC in assay [26] is 1 µg/mL (≈ 1.5 µM); in assay [27], 1 µg/mL (≈ 1.5 µM); in assay [29], more than 8 µg/mL; in assay [30] it was 1 µg/mL (≈ 1.5 µM). Further, the MIC50 (commonly an inhibitory concentration at the 50% level, which refers to growth in some studies and to a panel of isolates in others) was 0.5 µg/mL (≈ 0.75 µM) in [15]; 1 µg/mL (≈ 1.5 µM) in assay [16]; 1 µg/mL (≈ 1.5 µM) in assay [17]; 1 µg/mL in [18]; 0.5 µg/mL (≈ 0.75 µM) in assay [19]; 0.5 µg/mL (≈ 0.75 µM) in assay [20]. In addition, the MIC50 in assay [21] and in [24] was 1 µg/mL (≈ 1.5 µM) each time. Also, the MIC80 (commonly an inhibitory concentration at the 80% level, which refers to growth in some studies and to a panel of isolates in others) in [15] is 0.53 µg/mL (≈ 0.795 µM). Also, the MIC90 – broadly, an inhibitory concentration at the 90% level, which refers to growth in some studies and to a panel of isolates in others – in assay [15] was found to be 2 µg/mL (≈ 3 µM); in assay [16], 4 µg/mL (≈ 6 µM); in [17], 4 µg/mL (≈ 6 µM); in assay [18] it was 4 µg/mL; in assay [19] it was 4 µg/mL (≈ 6 µM); in assay [20] it was 4 µg/mL (≈ 6 µM). Moreover, the MIC90 in assay [21] and in [24] was 4 µg/mL (≈ 6 µM) throughout. The GM MIC in assay [16] was 0.94 µg/mL; in assay [17] it was 0.91 µg/mL; in assay [18], 1.59 µg/mL; in [19], 0.84 µg/mL; in [20], 0.86 µg/mL. Also, the results for the Ratio in [25] and in assay [28] were -0.5 and 0.25, respectively.

Consider `C[C@@H](O)[C@H]1C(=O)N2C(C(=O)O)=C(SCCNC=N)C[C@H]12` [IMIPENEM ANHYDROUS], for which the MIC turned out to be 2 µg/mL (≈ 6.68 µM) in assay [1]; 2 µg/mL (≈ 6.68 µM) in assay [2]; 2 µg/mL (≈ 6.68 µM) in assay [3]; 1 µg/mL (≈ 3.34 µM) in [4]; 2 µg/mL (≈ 6.68 µM) in assay [5]; 16 µg/mL (≈ 53.4 µM) in [6]. Further, the MIC in [7] is 8 µg/mL (≈ 26.7 µM); in assay [8], 16 µg/mL (≈ 53.4 µM); in assay [9] it was 16 µg/mL (≈ 53.4 µM); in assay [10], 16 µg/mL (≈ 53.4 µM); in assay [11] it was 16 µg/mL (≈ 53.4 µM); in [12] it was 16 µg/mL (≈ 53.4 µM). Further, the MIC was determined as 16 µg/mL (≈ 53.4 µM) in [13], 16 µg/mL (≈ 53.4 µM) in [14] and 2 µg/mL (≈ 6.68 µM) in [30]. For the same compound, the Activity in assay [31] is listed as 57%.

Turning to `C[C@@H](O)[C@H]1C(=O)N2C(C(=O)O)=C(S[C@@H]3CN[C@H](C(=O)N(C)C)C3)[C@H](C)[C@H]12` [MEROPENEM], the MIC was 0.5 µg/mL (≈ 1.3 µM) in assay [1]; 2 µg/mL (≈ 5.22 µM) in [2]; 2 µg/mL (≈ 5.22 µM) in [3]; 1 µg/mL (≈ 2.61 µM) in [4]; 2 µg/mL (≈ 5.22 µM) in assay [5]; 1 µg/mL (≈ 2.61 µM) in assay [6]. Further, the MIC in assay [7] turned out to be 2 µg/mL (≈ 5.22 µM); in [8], 2 µg/mL (≈ 5.22 µM); in assay [9] it was 8 µg/mL (≈ 20.9 µM); in [10], 8 µg/mL (≈ 20.9 µM); in assay [11], 8 µg/mL (≈ 20.9 µM); in [12] it was 4 µg/mL (≈ 10.4 µM). Further, the MIC in [13] is 4 µg/mL (≈ 10.4 µM); in assay [14], 4 µg/mL (≈ 10.4 µM); in assay [30], 0.5 µg/mL (≈ 1.3 µM). Besides, the Activity in [31] came to 52%.

Turning to `CCN1CCN(C(=O)N[C@@H](C(=O)N[C@@H]2C(=O)N3[C@@H]2SC(C)(C)[C@@H]3C(=O)O)c2ccccc2)C(=O)C1=O` [PIPERACILLIN], the minimum inhibitory concentration (MIC) in assay [1] is 4 µg/mL (≈ 7.73 µM); in assay [2], 16 µg/mL (≈ 30.9 µM); in assay [3], 128 µg/mL (≈ 247 µM); in [4] it was 64 µg/mL (≈ 124 µM); in assay [5], 64 µg/mL (≈ 124 µM); in assay [6], more than 256 µg/mL. The MIC in assay [7] amounted to 4 µg/mL (≈ 7.73 µM); in assay [8], 4 µg/mL (≈ 7.73 µM); in [9], 4 µg/mL (≈ 7.73 µM); in assay [10] it was 32 µg/mL (≈ 61.8 µM); in assay [11], 64 µg/mL (≈ 124 µM); in assay [12] it was 64 µg/mL (≈ 124 µM). Also, the MIC in assay [13], in assay [14] and in assay [30] was 64 µg/mL (≈ 124 µM) in each case.
